Reference: ChEMBL document CHEMBL2046381, “Defining the mechanism of action and enzymatic selectivity of psammaplin A against its epigenetic targets” (J Med Chem, 2012)
Calls of active or inactive are those of the source. The rule behind the calls is not given here.

Legend:
[1] = molecular target: T1, Histone deacetylase-like amidohydrolase (Alcaligenes sp. (strain DSM 11172) (Bordetella sp. (strain FB188)), UniProt Q70I53); assay: Inhibition of Bordetella sp. (strain FB188) N-terminus His-tagged HDAH expressed in Escherichia coli BL21 (DE3); design: species or system Alcaligenaceae bacterium FB188
T1 sequence (Q70I53 whole entry): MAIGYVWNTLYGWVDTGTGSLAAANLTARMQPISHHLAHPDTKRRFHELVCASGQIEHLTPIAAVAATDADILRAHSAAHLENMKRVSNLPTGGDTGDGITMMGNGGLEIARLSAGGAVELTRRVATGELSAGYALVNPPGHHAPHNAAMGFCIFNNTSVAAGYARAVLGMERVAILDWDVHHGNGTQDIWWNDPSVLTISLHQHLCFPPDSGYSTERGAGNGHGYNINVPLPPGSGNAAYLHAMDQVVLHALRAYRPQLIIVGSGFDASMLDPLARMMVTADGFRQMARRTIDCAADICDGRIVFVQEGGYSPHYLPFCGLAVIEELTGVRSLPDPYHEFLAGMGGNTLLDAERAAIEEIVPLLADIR
Method in brief: (§1)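 Recombinant N-terminal His6-tagged HDAH from Bordetella strain FB188, expressed in E. coli BL21, purified on zinc-loaded His-Trap column, eluted with 500 mM imidazole, dialyzed into assay buffer (>98% pure by SDS-PAGE). Tested directly against compounds; thiols generated in situ from disulfides with TCEP.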

[2] = tested on: A549; assay: Growth inhibition of human A549 cells after 96 hrs by sulphorhodamine B assay; format: functional; settings: A549, 96 h
Method in brief: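 SRB growth assay; MCF7 and WI38 seeded 4000 cells/well, A549 2000 cells/well, attached overnight, then exposed to freshly made drug solutions (0.1 to 50 μM) for 96 h. Fixed with cold 10% TCA, stained with 0.4% SRB; absorbance at 540 nm as percent of untreated control, IC50 from mean absorbance.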

[3] = molecular target: T2, Histone deacetylase 8 (Homo sapiens, UniProt Q9BY41); assay: Inhibition of human recombinant HDAC8 using Boc-lys(Ac)-AMC as substrate preincubated for 20 mins with substrate measured after 60 mins by fluorescence analysis
T2 sequence (Q9BY41 whole entry): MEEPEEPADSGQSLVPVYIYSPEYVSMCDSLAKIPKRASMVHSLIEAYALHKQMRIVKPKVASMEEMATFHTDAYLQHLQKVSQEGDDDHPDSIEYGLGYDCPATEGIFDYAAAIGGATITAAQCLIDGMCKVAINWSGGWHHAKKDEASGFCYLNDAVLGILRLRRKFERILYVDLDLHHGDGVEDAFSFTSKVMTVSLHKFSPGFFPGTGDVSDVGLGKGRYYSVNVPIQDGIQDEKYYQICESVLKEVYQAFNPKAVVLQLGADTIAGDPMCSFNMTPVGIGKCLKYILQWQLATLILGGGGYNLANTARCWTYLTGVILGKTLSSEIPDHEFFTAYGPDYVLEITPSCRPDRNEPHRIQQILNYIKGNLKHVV

[4] = molecular target: Histone deacetylase 1 (Homo sapiens, UniProt Q13547); assay: Inhibition of human recombinant HDAC1 using Boc-lys(Ac)-AMC as substrate preincubated for 20 mins with substrate measured after 60 mins by fluorescence analysis
Chain of Histone deacetylase 1 (Q13547 whole entry): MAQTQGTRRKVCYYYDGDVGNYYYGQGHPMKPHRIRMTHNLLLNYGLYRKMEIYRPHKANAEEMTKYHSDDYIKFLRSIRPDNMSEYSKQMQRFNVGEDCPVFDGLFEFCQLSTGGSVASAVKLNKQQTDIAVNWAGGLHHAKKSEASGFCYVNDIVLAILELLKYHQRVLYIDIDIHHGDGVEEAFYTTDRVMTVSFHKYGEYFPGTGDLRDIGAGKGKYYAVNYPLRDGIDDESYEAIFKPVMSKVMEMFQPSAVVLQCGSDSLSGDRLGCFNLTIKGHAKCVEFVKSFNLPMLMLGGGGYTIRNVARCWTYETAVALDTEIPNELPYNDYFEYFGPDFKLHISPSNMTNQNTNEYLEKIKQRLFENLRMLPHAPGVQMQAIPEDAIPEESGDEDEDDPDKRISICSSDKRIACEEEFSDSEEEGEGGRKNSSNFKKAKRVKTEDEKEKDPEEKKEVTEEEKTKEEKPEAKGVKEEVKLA

[5] = molecular target: T3, Protein deacetylase HDAC6 (Homo sapiens, UniProt Q9UBN7); assay: Inhibition of human recombinant HDAC6 using Boc-lys(Ac)-AMC as substrate preincubated for 20 mins with substrate measured after 60 mins by fluorescence analysis
T3 sequence (Q9UBN7 whole entry): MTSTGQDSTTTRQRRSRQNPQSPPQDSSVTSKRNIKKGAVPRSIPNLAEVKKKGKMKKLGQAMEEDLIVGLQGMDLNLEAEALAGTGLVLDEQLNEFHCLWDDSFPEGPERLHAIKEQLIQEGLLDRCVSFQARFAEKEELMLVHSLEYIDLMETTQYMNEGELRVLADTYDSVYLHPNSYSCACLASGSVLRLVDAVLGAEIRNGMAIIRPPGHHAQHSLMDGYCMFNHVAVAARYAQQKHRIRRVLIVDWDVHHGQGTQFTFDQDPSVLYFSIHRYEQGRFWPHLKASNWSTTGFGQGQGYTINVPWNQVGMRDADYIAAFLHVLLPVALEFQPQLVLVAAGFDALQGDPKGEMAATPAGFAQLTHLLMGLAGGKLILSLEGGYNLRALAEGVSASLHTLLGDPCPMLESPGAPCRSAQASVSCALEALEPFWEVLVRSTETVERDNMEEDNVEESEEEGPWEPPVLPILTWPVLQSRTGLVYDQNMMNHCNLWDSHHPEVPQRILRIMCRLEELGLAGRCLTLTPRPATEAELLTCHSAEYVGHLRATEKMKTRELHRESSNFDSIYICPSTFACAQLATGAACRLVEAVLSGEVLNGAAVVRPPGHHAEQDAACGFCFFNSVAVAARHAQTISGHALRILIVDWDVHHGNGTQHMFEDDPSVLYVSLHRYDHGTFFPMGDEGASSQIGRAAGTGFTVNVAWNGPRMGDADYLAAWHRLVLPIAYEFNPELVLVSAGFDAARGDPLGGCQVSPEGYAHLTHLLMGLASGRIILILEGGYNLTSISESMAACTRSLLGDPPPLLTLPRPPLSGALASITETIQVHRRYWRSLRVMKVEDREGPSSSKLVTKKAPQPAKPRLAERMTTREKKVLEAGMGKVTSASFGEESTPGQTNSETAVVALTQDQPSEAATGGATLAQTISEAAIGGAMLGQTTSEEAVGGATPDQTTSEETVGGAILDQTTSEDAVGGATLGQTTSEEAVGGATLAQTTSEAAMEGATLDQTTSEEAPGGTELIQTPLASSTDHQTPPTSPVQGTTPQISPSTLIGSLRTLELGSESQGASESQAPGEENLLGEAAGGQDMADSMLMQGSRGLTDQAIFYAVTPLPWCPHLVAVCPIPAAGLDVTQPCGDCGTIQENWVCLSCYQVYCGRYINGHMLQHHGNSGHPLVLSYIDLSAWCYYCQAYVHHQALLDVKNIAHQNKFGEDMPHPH

[6] = molecular target: T4, Histone deacetylase-like amidohydrolase (Alcaligenes sp. (strain DSM 11172) (Bordetella sp. (strain FB188))) (UniProt Q70I53); assay: Inhibition of Bordetella sp. (strain FB188) N-terminus His-tagged HDAH expressed in Escherichia coli BL21 (DE3) up to 100 uM; settings: Alcaligenaceae bacterium FB188; method in brief: as §1
T4 sequence (whole entry): T1 sequence (Q70I53 whole entry)

[7] = tested on: MCF7; assay: Selectivity index, ratio of GI50 for human A549 cells to GI50 for human MCF7 cells; format: functional
[8] = tested on: MCF7; assay: Selectivity index, ratio of GI50 for human WI38 cells to GI50 for human MCF7 cells; format: functional

IC50 [1]: 32 µM | GI50 [2]: 33.4 µM | IC50 [3]: 13 µM | IC50 [4]: 5 nM | IC50 [5]: 1000 nM | inhibition [6]: inactive
Compound: N/N=C(\Cc1ccc(O)c(Br)c1)C(=O)NCCS
RatioGI50 [7]: 10 | RatioGI50 [8]: 10
